Converted amounts (≈) assume the structure as drawn.
test system: Pichia kudriavzevii; assay: Anticandida activity against Candida krusei clinical isolate assessed as growth inhibition after 24 hrs by broth microdilution method; assay type: functional; conditions: not given
Summary of the method: (§1)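 Clinical Candida isolates subcultured for purity and optimal growth before testing; compounds dissolved in DMSO. Broth microdilution per NCCLS in Sabouraud dextrose broth, serial dilutions, inoculum about 10³/mL, with growth control and medium-only control; 24 h incubation at 37 °C. MIC is the lowest concentration giving complete visible inhibition.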

Structure (SMILES)	MIC [µg/mL]
CCC(CC)=NNc1nc(-c2ccc(C)cc2)cs1	2 (≈ 7.32 µM)
C/C(=N\Nc1nc(-c2ccc(Cl)cc2Cl)cs1)C1CCCCC1	2 (≈ 5.43 µM)
CCCC/C(CC)=N/Nc1nc(-c2ccc(OC)cc2)cs1	2 (≈ 6.3 µM)

test system: Candida albicans; assay: Anticandida activity against Candida albicans clinical isolate assessed as growth inhibition after 24 hrs by broth microdilution method; assay type: functional; conditions: not given; summary of the method: as §1

Structure (SMILES)	MIC [µg/mL]
CCC(CC)=NNc1nc(-c2ccc(C)cc2)cs1	0.5 (≈ 1.83 µM)
C/C(=N\Nc1nc(-c2ccc(Cl)cc2Cl)cs1)C1CCCCC1	0.25 (≈ 0.679 µM)
CCCC/C(CC)=N/Nc1nc(-c2ccc(OC)cc2)cs1	0.25 (≈ 0.788 µM)

test system: Escherichia coli; assay: Antibacterial activity against Escherichia coli assessed as growth inhibition after 18 to 22 hrs by broth microdilution method; assay type: functional; conditions: not given
Summary of the method: (§2)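 Bacterial isolates subcultured for purity, identified conventionally. Broth microdilution per NCCLS in Mueller-Hinton II broth; plates with growth control (no compound) and medium-only control, incubated 18-22 h at 35 °C. MIC taken as lowest concentration giving complete growth inhibition by unaided eye.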

Structure (SMILES)	MIC [µg/mL]
CCC(CC)=NNc1nc(-c2ccc(C)cc2)cs1	> 256
C/C(=N\Nc1nc(-c2ccc(Cl)cc2Cl)cs1)C1CCCCC1	> 256
CCCC/C(CC)=N/Nc1nc(-c2ccc(OC)cc2)cs1	> 256

test system: Staphylococcus warneri; assay: Antibacterial activity against Staphylococcus warneri assessed as growth inhibition after 18 to 22 hrs by broth microdilution method; assay type: functional; conditions: not given; summary of the method: as §2

Structure (SMILES)	MIC [µg/mL]
CCC(CC)=NNc1nc(-c2ccc(C)cc2)cs1	> 256
C/C(=N\Nc1nc(-c2ccc(Cl)cc2Cl)cs1)C1CCCCC1	> 256
CCCC/C(CC)=N/Nc1nc(-c2ccc(OC)cc2)cs1	> 256

test system: Streptococcus alpha-hemolyticus; assay: Antibacterial activity against Streptococcus alpha-hemolyticus assessed as growth inhibition after 18 to 22 hrs by broth microdilution method; conditions: not given

Structure (SMILES)	MIC [µg/mL]
CCC(CC)=NNc1nc(-c2ccc(C)cc2)cs1	> 256
C/C(=N\Nc1nc(-c2ccc(Cl)cc2Cl)cs1)C1CCCCC1	> 256
CCCC/C(CC)=N/Nc1nc(-c2ccc(OC)cc2)cs1	> 256

test system: Candida parapsilosis; assay: Anticandida activity against Candida parapsilosis clinical isolate assessed as growth inhibition after 24 hrs by broth microdilution method; assay type: functional; conditions: Lodderomyces parapsilosis; summary of the method: as §1

Structure (SMILES)	MIC [µg/mL]
CCC(CC)=NNc1nc(-c2ccc(C)cc2)cs1	2 (≈ 7.32 µM)
C/C(=N\Nc1nc(-c2ccc(Cl)cc2Cl)cs1)C1CCCCC1	2 (≈ 5.43 µM)
CCCC/C(CC)=N/Nc1nc(-c2ccc(OC)cc2)cs1	2 (≈ 6.3 µM)

test system: Enterobacter sp.; assay: Antibacterial activity against Enterobacter spp. assessed as growth inhibition after 18 to 22 hrs by broth microdilution method; assay type: functional; conditions: not given; summary of the method: as §2

Structure (SMILES)	MIC [µg/mL]
CCC(CC)=NNc1nc(-c2ccc(C)cc2)cs1	> 256
C/C(=N\Nc1nc(-c2ccc(Cl)cc2Cl)cs1)C1CCCCC1	> 256
CCCC/C(CC)=N/Nc1nc(-c2ccc(OC)cc2)cs1	> 256

test system: not listed separately; assay: Cytotoxicity against human Hep2 cells assessed as cell survival fraction at 0.05 ug/ml after 24 hrs by trypan blue exclusion assay (reference value: 97 to 98%); assay type: cell-based; conditions: HEp-2 cells, read-out: Survival

Structure (SMILES)	viability at 24 h, 0.05 ug/ml [%]
CCC(CC)=NNc1nc(-c2ccc(C)cc2)cs1	92.2
C/C(=N\Nc1nc(-c2ccc(Cl)cc2Cl)cs1)C1CCCCC1	96
CCCC/C(CC)=N/Nc1nc(-c2ccc(OC)cc2)cs1	90.2

test system: Candida tropicalis; assay: Anticandida activity against Candida tropicalis clinical isolate assessed as growth inhibition after 24 hrs by broth microdilution method; assay type: functional; conditions: not given; summary of the method: as §1

Structure (SMILES)	MIC [µg/mL]
CCC(CC)=NNc1nc(-c2ccc(C)cc2)cs1	2 (≈ 7.32 µM)
C/C(=N\Nc1nc(-c2ccc(Cl)cc2Cl)cs1)C1CCCCC1	2 (≈ 5.43 µM)
CCCC/C(CC)=N/Nc1nc(-c2ccc(OC)cc2)cs1	2 (≈ 6.3 µM)

test system: not listed separately; assay: Cytotoxicity against human Hep2 cells assessed as cell survival fraction at 50 ug/ml after 24 hrs by trypan blue exclusion assay (reference value: 97 to 98%); assay type: cell-based; conditions: HEp-2 cells, read-out: Survival

Structure (SMILES)	viability at 24 h, 50 ug/ml [%]
CCC(CC)=NNc1nc(-c2ccc(C)cc2)cs1	67
C/C(=N\Nc1nc(-c2ccc(Cl)cc2Cl)cs1)C1CCCCC1	0
CCCC/C(CC)=N/Nc1nc(-c2ccc(OC)cc2)cs1	0

test system: Staphylococcus aureus; assay: Antibacterial activity against Staphylococcus aureus assessed as growth inhibition after 18 to 22 hrs by broth microdilution method; assay type: functional; conditions: not given; summary of the method: as §2

Structure (SMILES)	MIC [µg/mL]
CCC(CC)=NNc1nc(-c2ccc(C)cc2)cs1	> 256
C/C(=N\Nc1nc(-c2ccc(Cl)cc2Cl)cs1)C1CCCCC1	> 256
CCCC/C(CC)=N/Nc1nc(-c2ccc(OC)cc2)cs1	> 256

test system: not listed separately; assay: Cytotoxicity against human Hep2 cells assessed as cell survival fraction at 0.5 ug/ml after 24 hrs by trypan blue exclusion assay (reference value: 97 to 98%); assay type: cell-based; conditions: HEp-2 cells, read-out: Survival

Structure (SMILES)	viability at 24 h, 0.5 ug/ml [%]
CCC(CC)=NNc1nc(-c2ccc(C)cc2)cs1	86
C/C(=N\Nc1nc(-c2ccc(Cl)cc2Cl)cs1)C1CCCCC1	95
CCCC/C(CC)=N/Nc1nc(-c2ccc(OC)cc2)cs1	84

test system: [Candida] sake; assay: Anticandida activity against Candida sake clinical isolate assessed as growth inhibition after 24 hrs by broth microdilution method; assay type: functional; conditions: Fermentozyma sake; summary of the method: as §1

Structure (SMILES)	MIC [µg/mL]
CCC(CC)=NNc1nc(-c2ccc(C)cc2)cs1	2 (≈ 7.32 µM)
C/C(=N\Nc1nc(-c2ccc(Cl)cc2Cl)cs1)C1CCCCC1	2 (≈ 5.43 µM)
CCCC/C(CC)=N/Nc1nc(-c2ccc(OC)cc2)cs1	2 (≈ 6.3 µM)

test system: Klebsiella oxytoca; assay: Antibacterial activity against Klebsiella oxytoca assessed as growth inhibition after 18 to 22 hrs by broth microdilution method; assay type: functional; conditions: not given; summary of the method: as §2

Structure (SMILES)	MIC [µg/mL]
CCC(CC)=NNc1nc(-c2ccc(C)cc2)cs1	> 256
C/C(=N\Nc1nc(-c2ccc(Cl)cc2Cl)cs1)C1CCCCC1	> 256
CCCC/C(CC)=N/Nc1nc(-c2ccc(OC)cc2)cs1	> 256

test system: Enterococcus faecalis; assay: Antibacterial activity against […] assessed as growth inhibition after 18 to 22 hrs by broth microdilution method; assay type: functional; conditions: not given; summary of the method: as §2

Structure (SMILES)	MIC [µg/mL]
CCC(CC)=NNc1nc(-c2ccc(C)cc2)cs1	> 256
C/C(=N\Nc1nc(-c2ccc(Cl)cc2Cl)cs1)C1CCCCC1	> 256
CCCC/C(CC)=N/Nc1nc(-c2ccc(OC)cc2)cs1	> 256

test system: not listed separately; assay: Cytotoxicity against human Hep2 cells assessed as cell survival fraction at 10 ug/ml after 24 hrs by trypan blue exclusion assay (reference value: 97 to 98%); assay type: cell-based; conditions: HEp-2 cells, read-out: Survival

Structure (SMILES)	viability at 24 h, 10 ug/ml [%]
CCC(CC)=NNc1nc(-c2ccc(C)cc2)cs1	72.4
C/C(=N\Nc1nc(-c2ccc(Cl)cc2Cl)cs1)C1CCCCC1	88
CCCC/C(CC)=N/Nc1nc(-c2ccc(OC)cc2)cs1	70.2

test system: not listed separately; assay: Cytotoxicity against human Hep2 cells assessed as reduction of cell viability after 24 hrs by trypan blue exclusion assay; assay type: cell-based; conditions: HEp-2 cells
Summary of the method: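 Hep2 cells in DMEM with 10% FBS, penicillin-streptomycin, 5% CO₂, 37 °C. Cells at 1 × 10⁵/mL exposed 24 h to seven concentrations (0.005-100 µg/mL), DMSO ≤0.5% final; controls were medium alone, DMSO, and 1 mM sodium nitroprusside. Cells scraped, allowed 30 min recovery, mixed 1:1 with 0.4% trypan blue, counted by hemocytometer by two operators.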

Structure (SMILES)	CC50 at 24 h [µg/mL]
CCC(CC)=NNc1nc(-c2ccc(C)cc2)cs1	≥ 100
C/C(=N\Nc1nc(-c2ccc(Cl)cc2Cl)cs1)C1CCCCC1	42 (≈ 114 µM)
CCCC/C(CC)=N/Nc1nc(-c2ccc(OC)cc2)cs1	35 (≈ 110 µM)

test system: not listed separately; assay: Cytotoxicity against human Hep2 cells assessed as cell survival fraction at 5 ug/ml after 24 hrs by trypan blue exclusion assay (reference value: 97 to 98%); assay type: cell-based; conditions: HEp-2 cells, read-out: Survival

Structure (SMILES)	viability at 24 h, 5 ug/ml [%]
CCC(CC)=NNc1nc(-c2ccc(C)cc2)cs1	84
C/C(=N\Nc1nc(-c2ccc(Cl)cc2Cl)cs1)C1CCCCC1	94
CCCC/C(CC)=N/Nc1nc(-c2ccc(OC)cc2)cs1	81

test system: not listed separately; assay: Cytotoxicity against human Hep2 cells assessed as cell survival fraction at 100 ug/ml after 24 hrs by trypan blue exclusion assay (reference value: 97 to 98%); assay type: cell-based; conditions: HEp-2 cells, read-out: Survival

Structure (SMILES)	viability at 24 h, 100 ug/ml [%]
CCC(CC)=NNc1nc(-c2ccc(C)cc2)cs1	77
C/C(=N\Nc1nc(-c2ccc(Cl)cc2Cl)cs1)C1CCCCC1	0
CCCC/C(CC)=N/Nc1nc(-c2ccc(OC)cc2)cs1	0

test system: not listed separately; assay: Cytotoxicity against human Hep2 cells assessed as cell survival fraction at 0.005 ug/ml after 24 hrs by trypan blue exclusion assay (reference value: 97 to 98%); assay type: cell-based; conditions: HEp-2 cells, read-out: Survival

Structure (SMILES)	viability at 24 h, 0.005 ug/ml [%]
CCC(CC)=NNc1nc(-c2ccc(C)cc2)cs1	94.6
C/C(=N\Nc1nc(-c2ccc(Cl)cc2Cl)cs1)C1CCCCC1	97.2
CCCC/C(CC)=N/Nc1nc(-c2ccc(OC)cc2)cs1	93

test system: Proteus mirabilis; assay: Antibacterial activity against Proteus mirabilis assessed as growth inhibition after 18 to 22 hrs by broth microdilution method; assay type: functional; conditions: not given; summary of the method: as §2

Structure (SMILES)	MIC [µg/mL]
CCC(CC)=NNc1nc(-c2ccc(C)cc2)cs1	> 256
C/C(=N\Nc1nc(-c2ccc(Cl)cc2Cl)cs1)C1CCCCC1	> 256
CCCC/C(CC)=N/Nc1nc(-c2ccc(OC)cc2)cs1	> 256

test system: Nakaseomyces glabratus; assay: Anticandida activity against Candida glabrata clinical isolate assessed as growth inhibition after 24 hrs by broth microdilution method; assay type: functional; conditions: not given; summary of the method: as §1

Structure (SMILES)	MIC [µg/mL]
CCC(CC)=NNc1nc(-c2ccc(C)cc2)cs1	0.25 (≈ 0.914 µM)
C/C(=N\Nc1nc(-c2ccc(Cl)cc2Cl)cs1)C1CCCCC1	2 (≈ 5.43 µM)
CCCC/C(CC)=N/Nc1nc(-c2ccc(OC)cc2)cs1	0.5 (≈ 1.58 µM)

— ChEMBL document CHEMBL2401735, “Synthesis and cytotoxicity of novel (thiazol-2-yl)hydrazine derivatives as promising anti-Candida agents” (Eur J Med Chem, 2013)
